Here are results for 1 compound from ChEMBL document CHEMBL5352503, “Nonpeptidic Oxazole-Based Prolyl Oligopeptidase Ligands with Disease-Modifying Effects on α-Synuclein Mouse Models of Parkinson's Disease” (J Med Chem, 2023).

SMILES strings stand for the structures. Activity calls are given as the source filed them. The calls are words filed in the database; no cut-off is given here.

Data set [1] has as its system Mus musculus. The experiment in a line: Neuroprotective activity against AAV2-CBA-GFP injected C57BL/6JRccHsd mouse model of Parkinson's disease assessed as change in tyrosine hydroxylase positive cell count in substantia nigra pars compacta at 10 mg/kg/day, ip administered for 2 weeks by optical density based analysis. Format: functional, organism-based.
Data set [2] in a line: In vivo inhibition of PREP in C57BL/6JRccHsd mouse liver at 10 mg/kg, ip measured for 3 hrs by LC-MS analysis relative to control. The class given is functional.
Data set [3] can be described thus: Permeability of the compound across blood brain barrier in C57BL/6JRccHsd mouse at 1.86 uM, ip measured at 15 mins by LC-MS analysis. To be noted: 0.25 h. The class given is ADME, organism-based. In outline:
(§1)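 Male C57BL/6JRCcHsd mice, 10 weeks old, dosed 10 mg/kg i.p. in 5% Tween-20 in 0.9% NaCl. Brains collected at 15, 30, 45, 60, 120 and 180 min. Brain compound concentration measured by LC-MS, and AUC0–180 min calculated.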

In data set [4] the test system is HEK293. The experiment in a line: Activation of PP2A in HEK293 cells assessed as decrease in phosphorylated PP2Ac level at 10 uM incubated for 24 hrs by immunoblot analysis. The class given is cell-based. To be noted: Homo sapiens. In short, it runs like this:
(§2)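 HEK-293 cells seeded 500,000/well, attached overnight, then exposed to compound (0.1% DMSO vehicle) for 4 or 24 h. Lysed in RIPA. Western blot with 30 μg protein on 4–20% gels, PVDF transfer, skim-milk block, primary antibody overnight at +4 °C. Detection by chemiluminescence, band OD normalized to β-actin or vinculin. pPP2Ac is the Tyr307-phosphorylated form.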

Data set [5] can be described thus: Permeability of the compound across blood brain barrier in C57BL/6JRccHsd mouse at 1.11 uM, ip measured at 30 mins by LC-MS analysis. The class given is ADME, organism-based. Particulars: 0.5 h. In short, it runs like this: as §1
Data set [6] concerns Mus musculus. The experiment in a line: Neuroprotective activity against AAV2-CBA-alpha-synuclein virus vector injected C57BL/6JRccHsd mouse model of Parkinson's disease assessed as change in tyrosine hydroxylase positive dopaminergic neuron immunoreactivity in substantia nigra pars compacta at 10 mg/kg/day, ip administered for 2 weeks by optical density based analysis. The class given is functional, organism-based.

The nature of data set [7]: Activation of PP2A in HEK293 cells by measuring decrease in ratio between Tyr307 phosphorylated inactive PP2Ac to total PP2Ac incubated for 4 hrs by Western blot analysis. Format: cell-based. To be noted: Homo sapiens, HEK293, 4 h. In outline:
as §2
(In general: A western blot detects proteins with antibodies after separation by electrophoresis.)

Data set [8] concerns HEK293. Kind of data set: Induction of autophagic flux in HEK293 cells expressing GFP-LC3B-RFP at 10 uM incubated for 24 hrs by Hoechst staining based assay. Particulars: Homo sapiens. Format: functional, cell-based.
Data set [9] concerns HEK293. Kind of data set: Activation of PP2A in HEK293 cells by measuring decrease in ratio between Tyr307 phosphorylated inactive PP2Ac to total PP2Ac at 1 uM incubated for 4 hrs by Western blot analysis. To be noted: Homo sapiens, filed as activator. The class given is cell-based. In short, it runs like this: as §2
Data set [10] addresses Dipeptidyl peptidase 9 (Homo sapiens) (UniProt Q86TI2). The experiment in a line: Inhibition of human DPP9 expressed in Sf9 insect cells using Ala-Pro-para-nitroanilide as substrate at 1 to 10 uM preincubated for 15 mins followed by substrate addition and measured for 10 mins. Particulars: dose 1-10 µM, time 25.0 min. In short, it runs like this:
(§3)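 Ala-Pro-pNA substrate at 25 μM for DPP4 (purified from human seminal plasma) or 150 μM for DPP9 (Sf9-expressed). Buffer pH 7.4: 0.05 M HEPES-NaOH, 0.1% Tween-20, 0.1 mg/mL BSA, 150 mM NaCl. Compound at 1 and 10 μM final, preincubated 15 min at 37 °C. pNA release read kinetically at 405 nm for at least 10 min.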

For data set [11], the system named is Mus musculus. The experiment in a line: Downregulation of alpha-syn oligomer expression in C57BL/6JRccHsd mouse striatum injected with AAV2-CBA-alpha-synuclein virus at 10 mg/kg/day, ip administered for 2 weeks by optical density based analysis. The class given is functional, organism-based. In short, it runs like this:
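Unilateral AAV2-CBA-αSyn was injected above the SNpc of male C57BL/6JRCcHsd mice. Dosing at 10 mg/kg/day i.p. by Alzet minipump began 4 weeks after injection. Brain sections were immunostained for oligomer-specific αSyn and optical density was measured in striatum and SNpc, with n = 7–9/group, reported as mean ± SEM.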

In data set [12] the test system is Mus musculus. Kind of data set: Neuroprotective activity against AAV2-CBA-alpha-synuclein virus vector injected C57BL/6JRccHsd mouse model of Parkinson's disease assessed as change in tyrosine hydroxylase positive dopaminergic neuron immunoreactivity in striatum at 10 mg/kg/day, ip administered for 2 weeks by optical density based analysis. The class given is functional, organism-based.

Data set [13] has as its target Alpha-synuclein (Homo sapiens) (UniProt P37840). The experiment in a line: Inhibition of alpha-synuclein (unknown origin) dimerization transfected in HEK293 cells at 10 uM incubated for 4 hrs by luminescence based multimode plate reader method. Format: cell-based.
Data set [14] deals with HEK293. Kind of data set: Activation of PP2A in HEK293 cells assessed as decrease in phosphorylated PP2Ac level at 10 uM incubated for 4 hrs by immunoblot analysis. The class given is cell-based. To be noted: Homo sapiens, filed as activator. In short, it runs like this: as §2
Data set [15] concerns HEK293. The experiment in a line: Activation of PP2A in HEK293 cells assessed as increase in LC3B-II level at 0.1 to 10 uM incubated for 4 hrs by Western blot analysis. The class given is cell-based. To be noted: Homo sapiens, filed as activator, dose 0.1-10 µM. In short, it runs like this: as §2
Data set [16] concerns Mus musculus. Kind of data set: Neuroprotective activity against AAV2-CBA-GFP injected C57BL/6JRccHsd mouse model of Parkinson's disease assessed as change in tyrosine hydroxylase positive dopaminergic neuron immunoreactivity in striatum at 10 mg/kg/day, ip administered for 2 weeks by optical density based analysis. The class given is functional, organism-based.
The target in data set [17] is Dipeptidyl peptidase 4 (Homo sapiens) (UniProt P27487). The experiment in a line: Inhibition of human DPP4 using Ala-Pro-para-nitroanilide as substrate at 1 to 10 uM preincubated for 15 mins followed by substrate addition and measured for 10 mins. To be noted: dose 1-10 µM, time 25.0 min. In short, it runs like this: as §3
The subject of data set [18] is HEK293. Kind of data set: Cytotoxicity against HEK293 cells assessed as cell viability at 1 to 100 uM incubated for 24 hrs by MTT assay. Format: toxicity, cell-based. To be noted: human, hek293, 24 h, dose 1-100 µM.
The test system of a further data set is Neuron. Kind of data set: Cytotoxicity against mouse primary neurons cells assessed as cell viability at 1 to 100 uM incubated for 48 hrs by MTT assay. To be noted: dose 1-100 µM. Format: toxicity, cell-based.
Data set [19] deals with Prolyl endopeptidase FAP (Homo sapiens) (UniProt Q12884). Kind of data set: Inhibition of human FAP expressed in Sf9 insect cells using […] at 1 to 10 uM preincubated for 15 mins followed by substrate addition and measured for 10 mins. To be noted: dose 1-10 µM, time 25.0 min. In short, it runs like this: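 Z-Gly-Pro-AMC at 50 μM, pH 8, in 0.05 M Tris-HCl with 0.1% glycerol, 1 mg/mL BSA and 140 mM NaCl. Enzyme preincubated with compound 15 min at 37 °C. AMC release read kinetically at ex 380/em 465 nm for at least 10 min at 37 °C.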

A short description of data set [20]: Drug elimination in C57BL/6JRccHsd mouse brain at 10 mg/kg, ip measured at 180 mins by LC-MS analysis. The class given is ADME, organism-based. Particulars: in vivo, 3 h. In outline:
as §1

In data set [21] the test system is HEK293. The experiment in a line: Activation of PP2A in HEK293 cells assessed as decrease in inactive phosphorylated PP2Ac level at 1 uM incubated for 4 hrs by Western blot analysis. Format: cell-based. Particulars: Homo sapiens, filed as activator. In outline:
as §2

Dipeptidyl peptidase 4 (Homo sapiens), sequence (P27487 whole entry, looked up): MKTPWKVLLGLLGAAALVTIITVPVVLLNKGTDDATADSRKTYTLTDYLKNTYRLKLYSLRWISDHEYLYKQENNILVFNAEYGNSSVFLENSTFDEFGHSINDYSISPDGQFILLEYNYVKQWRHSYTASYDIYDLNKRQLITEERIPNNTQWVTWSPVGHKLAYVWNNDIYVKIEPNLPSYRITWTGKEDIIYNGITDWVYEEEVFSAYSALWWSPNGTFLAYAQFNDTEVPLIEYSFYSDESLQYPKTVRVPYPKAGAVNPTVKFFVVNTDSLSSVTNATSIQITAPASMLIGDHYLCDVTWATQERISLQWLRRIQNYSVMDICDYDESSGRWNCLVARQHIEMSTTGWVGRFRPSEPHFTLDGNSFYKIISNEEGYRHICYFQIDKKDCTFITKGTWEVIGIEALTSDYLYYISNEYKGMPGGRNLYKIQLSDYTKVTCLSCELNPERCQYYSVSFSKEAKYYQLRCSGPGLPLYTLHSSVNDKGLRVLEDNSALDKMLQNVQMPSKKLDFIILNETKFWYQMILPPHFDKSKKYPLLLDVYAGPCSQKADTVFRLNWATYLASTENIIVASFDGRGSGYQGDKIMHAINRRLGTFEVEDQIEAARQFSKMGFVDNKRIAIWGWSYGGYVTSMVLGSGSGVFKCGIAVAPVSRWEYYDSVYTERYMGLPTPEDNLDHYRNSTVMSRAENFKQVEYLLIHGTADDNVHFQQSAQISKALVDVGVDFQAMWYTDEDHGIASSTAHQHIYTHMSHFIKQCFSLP
Dipeptidyl peptidase 9 (Homo sapiens), sequence (Q86TI2 2-863 limits assumed): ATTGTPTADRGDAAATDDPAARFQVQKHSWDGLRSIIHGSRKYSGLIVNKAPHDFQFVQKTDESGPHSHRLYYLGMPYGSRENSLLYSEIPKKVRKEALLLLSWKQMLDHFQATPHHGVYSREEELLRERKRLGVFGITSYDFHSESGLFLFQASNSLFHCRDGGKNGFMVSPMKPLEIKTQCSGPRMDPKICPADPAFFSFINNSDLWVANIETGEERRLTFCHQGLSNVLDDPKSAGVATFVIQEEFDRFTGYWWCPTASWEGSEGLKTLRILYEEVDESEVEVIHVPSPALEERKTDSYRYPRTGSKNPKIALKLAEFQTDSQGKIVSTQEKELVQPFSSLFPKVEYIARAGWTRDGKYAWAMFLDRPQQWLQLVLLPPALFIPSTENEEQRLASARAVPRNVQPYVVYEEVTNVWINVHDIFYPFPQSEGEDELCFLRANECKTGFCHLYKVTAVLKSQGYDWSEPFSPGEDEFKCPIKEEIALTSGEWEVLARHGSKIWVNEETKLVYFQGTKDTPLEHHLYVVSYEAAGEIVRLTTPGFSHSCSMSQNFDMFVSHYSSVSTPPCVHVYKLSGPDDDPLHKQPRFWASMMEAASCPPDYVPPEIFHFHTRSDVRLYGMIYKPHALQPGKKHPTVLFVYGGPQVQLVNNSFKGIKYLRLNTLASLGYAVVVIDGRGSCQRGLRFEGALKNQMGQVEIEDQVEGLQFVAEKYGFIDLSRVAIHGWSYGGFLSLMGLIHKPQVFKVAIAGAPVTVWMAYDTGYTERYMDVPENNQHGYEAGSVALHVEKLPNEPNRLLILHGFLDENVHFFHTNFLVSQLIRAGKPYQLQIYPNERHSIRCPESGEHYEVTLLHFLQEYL
Prolyl endopeptidase FAP (Homo sapiens), sequence (Q12884 whole entry): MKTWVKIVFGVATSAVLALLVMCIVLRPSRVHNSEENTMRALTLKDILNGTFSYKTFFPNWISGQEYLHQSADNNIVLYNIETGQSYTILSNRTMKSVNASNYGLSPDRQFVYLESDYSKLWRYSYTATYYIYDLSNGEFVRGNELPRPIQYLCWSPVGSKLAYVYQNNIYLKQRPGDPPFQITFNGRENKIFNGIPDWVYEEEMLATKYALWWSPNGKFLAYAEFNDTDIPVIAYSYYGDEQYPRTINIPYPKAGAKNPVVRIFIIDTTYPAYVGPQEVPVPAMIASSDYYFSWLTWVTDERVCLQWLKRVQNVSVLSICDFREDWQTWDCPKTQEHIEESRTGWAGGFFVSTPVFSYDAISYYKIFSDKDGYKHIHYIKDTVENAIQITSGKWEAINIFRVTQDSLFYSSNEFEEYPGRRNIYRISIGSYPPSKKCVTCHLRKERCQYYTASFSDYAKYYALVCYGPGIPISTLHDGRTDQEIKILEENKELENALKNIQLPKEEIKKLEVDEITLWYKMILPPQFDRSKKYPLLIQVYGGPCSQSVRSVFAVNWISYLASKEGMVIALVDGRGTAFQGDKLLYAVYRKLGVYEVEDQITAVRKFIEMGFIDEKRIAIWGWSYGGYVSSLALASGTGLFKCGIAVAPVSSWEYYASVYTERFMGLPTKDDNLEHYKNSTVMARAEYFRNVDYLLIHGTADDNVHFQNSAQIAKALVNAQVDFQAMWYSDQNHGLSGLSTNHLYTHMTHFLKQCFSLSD

Take `Cc1nc(CCCc2ccccc2)oc1N1CCC[C@H]1C#N`: the result with Mus musculus [1], in the data set with HEK293 [4], in the data set on Mus musculus [6], in the data set on Mus musculus [12] and with Mus musculus [16] was inactive. The inhibition in vivo (in general, the share of the control response that was lost under treatment) at 10 mg/kg in [2] was ~25%. Further, the pBBB result in [3] and in data set [5] was “Permeable” in each case. In data set [7], the EC50 (usually the concentration giving half of the maximal effect) turned out to be 275 nM. In addition, the outcome in the data set on HEK293 [8], in the data set with HEK293 [9], in the data set with Mus musculus [11], in the data set with HEK293 [14], in the data set with HEK293 [15] and in the data set with HEK293 [21] was Active. Besides, the inhibition entry in [10], in data set [17] and in [19] was “inactive” each time. In data set [13], the inhibition entry was “Active”. Besides, the Activity result in the data set on HEK293 [18] and with Neuron was “Non-Toxic” in each case. Also, the Drug excretion result in [20] is reported as “Not Active”.
